# From PubChem BioAssay
# A selection: hits, their analogues and other compounds. The true share with any hit is near 2.5%.
# E-selectin induc = induces E-selectin expression in human endothelial cells; hit rate 0.37% among 260,000; HUVEC E-selectin immunofluorescence imaging; normalized: neutral wells 0, TNF-alpha wells 100; activation, % at 7.58 µM;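 active = mean E-selectin-positive cell signal at least 10% of the positive control, reached in at least 60% of replicates, without over 20% cell loss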
# Target sequence (P16581 whole entry, looked up): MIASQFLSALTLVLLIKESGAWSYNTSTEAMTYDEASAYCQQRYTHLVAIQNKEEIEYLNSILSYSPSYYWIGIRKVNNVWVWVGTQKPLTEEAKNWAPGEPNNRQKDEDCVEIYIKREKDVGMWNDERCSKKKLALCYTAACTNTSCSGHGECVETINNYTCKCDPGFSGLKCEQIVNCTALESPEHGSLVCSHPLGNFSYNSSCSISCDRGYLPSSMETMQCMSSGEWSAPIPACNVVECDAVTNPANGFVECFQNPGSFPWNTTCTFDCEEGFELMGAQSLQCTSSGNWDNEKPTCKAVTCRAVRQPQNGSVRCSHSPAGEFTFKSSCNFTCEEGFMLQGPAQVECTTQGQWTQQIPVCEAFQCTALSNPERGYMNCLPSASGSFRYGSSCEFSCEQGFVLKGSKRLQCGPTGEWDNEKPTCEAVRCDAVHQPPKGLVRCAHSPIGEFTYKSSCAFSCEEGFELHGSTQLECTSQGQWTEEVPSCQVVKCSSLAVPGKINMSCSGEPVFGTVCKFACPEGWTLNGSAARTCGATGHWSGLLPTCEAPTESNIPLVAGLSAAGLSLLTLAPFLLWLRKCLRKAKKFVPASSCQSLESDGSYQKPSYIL
#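 Test system: HUVEC | Signal: Immunofluorescence imaging | Read-out: Percent E-selectin-positive cells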
# S100A4 MyoIIA = blocks human S100A4 binding to myosin IIA peptide; hit rate 0.14% among 360,000; inhibition, % at 10.7 µM; P26447; S100A4/TAMRA-MyoIIA peptide fluorescence polarization;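 active = mean inhibition of at least 70% across replicates, with every replicate also reaching that level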
#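 Test system – S100A4 monomer (human) · Compound – single-point compound testing · Schedule – 5 min incubation before reading · Probe or stimulus – TAMRA-labelled myosin IIA heavy-chain peptide probe, 5 nM · Benchmarks – neutral control DMSO, positive control TFP · Medium – Calcium-containing HEPES buffer, pH 7.2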
# FGF22 binding = FGF22 (human) thermal shift binding | Q9HCT0 | recombinant FGF22 thermal shift, SYPRO orange fluorescence; percent of sucrose octasulfate shift, DMSO zero | activity (Tm shift, normalised), % at 9.99 µM | hit rate 1.5% among 340,000 | AID 651658;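 active = mean Tm shift, scaled 0 neutral to 100 positive control, at about 1.3% or above, every replicate too, limit read from the data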
# SIRT5 block = sirtuin-5 (human) deacylase inhibition; AID 652115; hit rate 1.1% among 330,000; Purified SirT5, succinyl-peptide AMC, trypsin-coupled fluorescence; inhibition, % at 15 µM; in the data active = inhibition above about 15%
# miR-122 sensor = miR-122 inhibition in Huh7 cells | Huh7 miR-122 Renilla luciferase sensor, 48 h; neutral wells = 0, positive control = 100 | activation (reporter increase), % at 12.5 µM | hit rate 0.3% among 340,000;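 active = mean replicate activation score at least 90 and every replicate individually at or above 90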;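 also: higher luciferase means less miR-122 activity so hits act as miR-122 inhibitors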
# * marks the source's active call; other numbers are inactive results; x = no result given; ! = a repeat was not active; [ ] = dose if it differs, or a comment.
SMILES,E-selectin induc,S100A4 MyoIIA,FGF22 binding,SIRT5 block,miR-122 sensor
O=C(c1cccnc1)N1CCN(C/C=C/c2ccccc2)CC1,4,1,43*,-2,8
O=C(CSc1nnc2ccccn12)NNC(=O)c1ccc(Cl)cc1,8,2,0,-3,-3
Cc1cccc(OCC(=O)Nc2ccc(C(=O)NCC(C)C)cc2)c1,0,-10,44*,1,x
CCNc1nc(SCC(=O)Nc2ccc(Cl)c(Cl)c2)nc(N(C)C)n1,1,2,45*,2,-2
O=C1NC(=O)c2cc(Br)cc3cccc1c23,204*,-12,x,5,x
COc1ccc(CN(C)C[C@H]2OCc3cn(nn3)CCCC(=O)N([C@@H](C)CO)C[C@H]2C)cc1,0,0,0,-6,-5[16.7 µM]
CC(=O)Nc1ccc(NC(=O)C(C)n2nc([N+](=O)[O-])c(Br)c2C)cc1 (stereo not given),x,17,0,-2,x
O=C(OCC(=O)N1CCN(C(=O)c2ccco2)CC1)c1ccc(Cl)cc1,0,-1,0,-4,x
O=C(c1ccc(F)cc1)N1CC(=O)N2[C@H](CO)[C@@H](c3ccc(C#CC4CCCCC4)cc3)[C@@H]2C1,-1,-4,x,3,x
O=C1CSCN1c1cc(Cl)ccc1Cl,0,2,0,-2,-6
O=C1Nc2ccccc2Oc2cc([N+](=O)[O-])ccc21,1,-3,43*,2,0
COc1ccc(/C=C/c2c([N+](=O)[O-])c(=O)n(C)c(=O)n2C)cc1,x,0,43*,2,x
Cc1cc(C)c(NC(=O)c2ccccc2CCc2ccccc2)c(C)c1,x,x,x,x,5
CCCC(=O)Nc1ccc2c(c1)OC[C@@H](C)N(CCC(F)(F)F)C[C@@H](C)[C@@H](OC)CN(C)C2=O,0,-1,0,6,1[16.7 µM]
O=[N+]([O-])c1ccc(C[n+]2cccc3c4ccccc4ccc32)cc1,-2,-2,43*,-6,12
C1CCN(C2CCN(c3nc4nonc4nc3N3CCSCC3)CC2)C1,x,-7,43*,-1,x
Cc1cccc(NC(=O)c2nc[nH]c2C(=O)NC[C@H](C)O)c1,0,9,0,27*,9
C[C@@H]1CCCCO[C@@H](CN(C)S(=O)(=O)c2ccccc2)[C@@H](C)CN([C@@H](C)CO)C(=O)c2cc(NS(C)(=O)=O)ccc2O1,0,5,0,1,-3[16.7 µM]
COc1ccc(S(=O)(=O)Nc2ccc3c(c2)C(=O)N([C@H](C)CO)C[C@H](C)[C@H](CN(C)Cc2ccc(Oc4ccccc4)cc2)O3)cc1,0,-3,-1,31*,-8[16.7 µM]
COC(=O)C1=C(C)NC(C)=C(C(=O)OC)C1c1ccco1,0,2,0,-1,x
COc1ccc(S(=O)(=O)Nc2ccc3c(c2)C(=O)N([C@@H](C)CO)C[C@@H](C)[C@@H](CN(C)Cc2ccc(Oc4ccccc4)cc2)O3)cc1,1,4,-1,35*,-13[16.7 µM]
CCCC/C(O)=C1\C(=O)CC(C)(C)CC1=Nc1ccccc1OC,x,4,0,-1,3
Cc1cccc(NC(=O)NNS(=O)(=O)c2ccc(F)cc2)c1,-2,-1,1,-5,x
CO[C@H](CN(C)C(=O)c1ccc2c(c1)OCO2)[C@H](C)CN([C@H](C)CO)S(=O)(=O)c1ccccc1,0,27,0,27*,x
CN(C)C(=O)c1cccc(-c2ccc([C@H]3[C@H](CO)N4CCCCN(CC5CCOCC5)C[C@@H]34)cc2)c1,0,1,1,1,2[16.7 µM]
SMILES,E-selectin induc,S100A4 MyoIIA,FGF22 binding,SIRT5 block,miR-122 sensor
C[C@H]1CN([C@@H](C)CO)C(=O)c2cc(NC(=O)Nc3ccc4c(c3)OCO4)ccc2O[C@@H]1CN(C)C(=O)NC1CCCCC1,0,-7,0,16*,1[16.7 µM]
O=C(O)[C@@H]1[C@@H](CO)[C@@H]2Cn3c(ccc(/C=C/c4ccccc4)c3=O)[C@@H]2N1C(=O)C1CCCC1,0,110*,x,-110,x
CC(=O)Nc1ccc(C2=NNC(=NCC3CCCO3)SC2)cc1 (stereo not given),x,-4,0,5,2
CC(=O)c1ccc(NC(=S)NCCc2ccc(S(N)(=O)=O)cc2)cc1,4,3,1,-1,0
COc1ccc(S(=O)(=O)N(C)C[C@@H]2Oc3ncc(/C=C/c4ccccc4)cc3C(=O)N([C@@H](C)CO)C[C@@H]2C)cc1,0,0,0,-7,-42[16.7 µM]
CCOC(=O)Sc1nc2ncncc2[nH]1,1,-1,43*,1,9
COc1ccc(NC(=O)CSc2nc(O)cc(=O)n2-c2ccccc2)cc1,0,-1,0,4,7
COc1ccc(NC(=O)Nc2cccc3c2O[C@@H](CN(C)Cc2ccc(C(=O)Nc4ccccc4N)cc2)[C@@H](C)CN([C@H](C)CO)C3=O)cc1,-2,0,0,4,x
C[C@H]1CN([C@@H](C)CO)S(=O)(=O)c2ccc(C#CC3CC3)cc2O[C@@H]1CN(C)Cc1ccccc1F,0,4,0,17*,59[16.7 µM]
CCN(CC)S(=O)(=O)c1ccc(N2CCOCC2)c(NC(=O)c2ccc3c(c2)OCCO3)c1,2,3,0,2,x
Cc1cccn2c(=O)c(/C=N/O)c(Nc3ccccc3F)nc12,59*,2,0,x,x
COc1ccc2c3c(n(C)c2c1)[C@H](CO)N(C(=O)Cc1ccccc1)CC31CN(C(=O)Cc2ccccc2)C1,0,13,0,4,x
CC(C)NC(=O)Nc1ccc2c(c1)CC(=O)N([C@@H](C)CO)C[C@@H](C)[C@H](CN(C)C)O2,0,-4,0,-5,0[16.7 µM]
Cc1ccc(S(=O)(=O)Nc2ccc3c(c2)C(=O)N([C@H](C)CO)C[C@H](C)[C@H](CN(C)C(=O)NC(C)C)OCCCC[C@H](C)O3)cc1,0,0,1,3,-3[16.7 µM]
C[C@H]1CN([C@@H](C)CO)C(=O)c2cccc(NC(=O)Nc3ccccc3)c2O[C@@H]1CN(C)S(=O)(=O)c1ccc(Cl)cc1,0,3,0,-1,-3[16.7 µM]
COc1ccccc1-n1c(-c2ccccc2)c[n+]2c1CCc1ccccc1-2,0,5,0,112*!,-29
CCCCC(=O)Nc1ccc(C(=O)NCCc2ccc(S(N)(=O)=O)cc2)cc1,0,1,43*,-4,0
C[C@H]1CN([C@@H](C)CO)C(=O)Cc2cc(NS(=O)(=O)c3ccc(F)cc3)ccc2O[C@@H]1CN(C)S(=O)(=O)c1ccc(Cl)cc1,60*,x,0,x,-9[16.7 µM]
O=[N+]([O-])c1ccccc1CN1CCN(S(=O)(=O)Cc2ccccc2)CC1,x,105*,0,-4,-1
